Data on two compounds can be found in ChEMBL document CHEMBL1141109, “Synthesis of an estrogen receptor beta-selective radioligand: 5-[18F]fluoro-(2R,3S)-2,3-bis(4-hydroxyphenyl)pentanenitrile and comparison of in vivo distribution with 16alpha-[18F]fluoro-17beta-estradiol” (J Med Chem, 2005).

Data set [1] can be described thus: Biodistribution of [18F]FEDPN in alpha estrogen receptor knock out mouse fat after 2 h; (n=3). In kind it is ADME, organism-based, Adipose tissue. As to conditions: in vivo. The method in brief: (§1)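 ERKO female mice (αERKO or βERKO), rested 48 h after shipping, placed on estrogen-free chow, and staged by daily vaginal smears. Injected in a nonestrous stage with 11 µCi [18F]FEDPN in 130 µL of 10% ethanol/saline. Killed at 30 min, 1 h or 2 h. Organs counted and reported as %ID/g ± SD, three animals per point.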

The nature of data set [2]: Biodistribution of [18F]FEDPN in alpha estrogen receptor knock out mouse liver after 30 min; (n=3). In kind it is ADME, organism-based. To be noted: in vivo, 0.5 h. The gist of the method: as §1
A short description of data set [3]: Biodistribution of [18F]FEDPN in beta estrogen receptor knock out mouse liver after 30 min; (n=3). It counts as ADME, organism-based. As to conditions: in vivo, 0.5 h. The gist of the method: (§2)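 αERKO and βERKO mice, staged by daily vaginal smears and kept on estrogen-free chow, were studied in a nonestrous stage. Each mouse received 11 μCi of tracer in 130 μL of 10% ethanol/saline. Mice were killed at 30 min, 1 h or 2 h (n = 3 each). Organs were removed, blotted, weighed and gamma-counted against an injectate standard. Uptake is given as %ID/g ± SD.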

Data set [4] is described as follows: Biodistribution of [18F]FEDPN in beta estrogen receptor knock out mouse spleen after 2 h; (n=3). In kind it is ADME, organism-based. As to conditions: in vivo. The method in brief: as §2
Data set [5] can be described thus: Biodistribution of [18F]FEDPN in alpha estrogen receptor knock out mouse bone after 2 h; (n=3). In kind it is ADME, organism-based, Bone element. As to conditions: in vivo. The gist of the method:
as §1

The nature of data set [6]: Biodistribution of [18F]FEDPN in alpha estrogen receptor knock out mouse fat after 30 min; (n=3). In kind it is ADME, organism-based, Adipose tissue. To be noted: in vivo, 0.5 h. The gist of the method:
as §1

The nature of data set [7]: Biodistribution of [18F]FEDPN in beta estrogen receptor knock out mouse brain after 1 h; (n=3). It counts as ADME, organism-based. As to conditions: in vivo. The method in brief: as §2
The nature of data set [8]: Biodistribution of [18F]FEDPN in rat liver after 1 h when given in tail vein; (n=5). In kind it is ADME, organism-based. To be noted: in vivo, iv. The method in brief:
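Immature female Sprague–Dawley rats (<25 days old) under isoflurane/O2 got 20 µCi tracer in 150 µL 20% ethanol/saline by tail vein. […] Rats were killed at 30 min, 1 h or 2 h. Organs were blotted, weighed and gamma-counted against an injectate standard. Data are %ID/g ± SD, five rats per point.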

Data set [9] is described as follows: Biodistribution of [18F]FEDPN in alpha estrogen receptor knock out mouse lung after 2 h; (n=3). It counts as ADME, organism-based. As to conditions: in vivo. The gist of the method: as §2
A short description of data set [10]: Biodistribution of [18F]-FES in alpha estrogen receptor knock out mouse bone after 30 min; (n=3). As to conditions: in vivo, 0.5 h. It counts as ADME, organism-based, Bone element. The method in brief:
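Female αERKO mice rested 48 h after shipping and fed estrogen-free chow. Estrous stage was checked by daily vaginal smears, and mice were used in diestrus. Each received 13 µCi [18F]FES in 100 µL 10% ethanol/saline. Animals were sacrificed at 30 min, 1 h or 2 h (n = 3 each). Tissue uptake is reported as %ID/g ± SD.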

A short description of data set [11]: Biodistribution of [18F]FES in alpha estrogen receptor knock out mouse heart after 30 min; (n=3). As to conditions: in vivo, 0.5 h. In kind it is ADME, organism-based. The method in brief:
(§3)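 Female αERKO mice were rested 48 h after shipping and fed estrogen-free chow. They were staged by daily vaginal smears and studied in diestrus. Each received 13 µCi [18F]FES in 100 µL 10% ethanol/saline and was sacrificed at 30 min, 1 h or 2 h (n = 3 per time). Tissue uptake is given as %ID/g ± SD.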

Data set [12] is described as follows: Biodistribution of [18F]FES in beta estrogen receptor knock out mouse heart after 2 h; (n=3). In kind it is ADME, organism-based. As to conditions: in vivo.
Data set [13] is described as follows: Biodistribution of [18F]FES in beta estrogen receptor knock out mouse heart after 30 min(n=2); mice in nonestrus stage. It counts as ADME, organism-based. As to conditions: in vivo, 0.5 h.
Data set [14] in a line: Biodistribution of [18F]FES in beta estrogen receptor knock out mouse bone after 2 h; (n=3). It counts as ADME, organism-based, Bone element. As to conditions: in vivo.
Data set [15] is described as follows: Biodistribution of [18F]FES in beta estrogen receptor knock out mouse blood after 30 min(n=2); mice in nonestrus stage. It counts as ADME, organism-based. As to conditions: in vivo, 0.5 h.
Data set [16] can be described thus: Biodistribution of [18F]FES in beta estrogen receptor knock out mouse blood after 30 min; (n=3). It counts as ADME, organism-based. As to conditions: in vivo, 0.5 h.
A short description of data set [17]: Biodistribution of [18F]-FES in alpha estrogen receptor knock out mouse muscle after 1 h; (n=3). In kind it is ADME, organism-based, Muscle tissue. As to conditions: in vivo. The gist of the method: as §3
A short description of data set [18]: Biodistribution of [18F]FES in alpha estrogen receptor knock out mouse fat after 2 h; (n=3). In kind it is ADME, organism-based, Adipose tissue. As to conditions: in vivo. The method in brief:
as §3

For the compound `N#C[C@H](c1ccc(O)cc1)[C@@H](CCF)c1ccc(O)cc1`, the Biodistribution in data set [1] turned out to be 0.09 %ID/g; in data set [2] it was 3.7 %ID/g; in data set [3], 4.55 %ID/g; in data set [4], 0.12 %ID/g; in [5] it was 5.45 %ID/g; in data set [6], 0.57 %ID/g. The Biodistribution was 0.47 %ID/g in data set [7], 1.51 %ID/g in data set [8] and 0.75 %ID/g in [9].

With `C[C@]12CC[C@@H]3c4ccc(O)cc4CC[C@H]3[C@@H]1C[C@@H](F)[C@@H]2O` [FLUOROESTRADIOL], the Biodistribution in [10] is given as 0.44 %ID/g; in data set [11], 0.62 %ID/g; in [12], 0.2 %ID/g; in data set [13], 0.95 %ID/g; in data set [14] it was 0.53 %ID/g; in [15] it was 0.73 %ID/g. In addition, the Biodistribution in data set [16] amounted to 0.67 %ID/g; in data set [17], 0.18 %ID/g; in data set [18], 0.09 %ID/g.
